Test results taken from ChEMBL document CHEMBL1914423, “New imidazo[2,1-b]thiazole derivatives: synthesis, in vitro anticancer evaluation, and in silico studies” (Eur J Med Chem, 2011).

Legend:
Format in all cases: functional
[1] = system: SNB-75; assay: Anticancer activity against human SNB75 cells assessed as cell growth at 10^-5 M after 48 hrs by SRB assay; details: SNB-75, 48 h, read-out: Activity
Summary of the method: (§1)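 NCI-60 single-dose screen: cells in RPMI 1640 with 5% FBS and 2 mM L-glutamine, plated at 5000–40,000 cells/well by doubling time, and preincubated 24 h at 37 °C. Compound given at one concentration from DMSO stock. Cells TCA-fixed and SRB-stained, absorbance at 515 nm. Percent growth relative to time-zero and untreated controls; inhibition % = 100 − growth %.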

[2] = system: SNB-19; assay: Anticancer activity against human SNB19 cells assessed as cell growth at 10^-5 M after 48 hrs by SRB assay; details: SNB-19, 48 h, read-out: Activity
[3] = system: OVCAR-5; assay: Anticancer activity against human OVCAR5 cells assessed as cell growth at 10^-5 M after 48 hrs by SRB assay; details: OVCAR-5, 48 h, read-out: Activity
[4] = system: T47D; assay: Anticancer activity against human T47D cells assessed as cell growth at 10^-5 M after 48 hrs by SRB assay; details: read-out: Activity; summary of the method: as §1
[5] = system: MCF7; assay: Anticancer activity against human MCF7 cells assessed as cell growth at 10^-5 M after 48 hrs by SRB assay; details: MCF7, 48 h, read-out: Activity
Summary of the method: (§2)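 NCI-60 single-dose screen at one concentration. Cells grown in RPMI 1640 with 5% FBS and 2 mM L-glutamine, plated at 5000–40,000 cells/well, and pre-incubated 24 h at 37 °C in 5% CO2 before DMSO-dissolved drug was added. Cells fixed with TCA, SRB-stained, absorbance read at 515 nm. Percent growth calculated against time-zero and untreated control plates.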

[6] = system: SF-539; assay: Anticancer activity against human SF539 cells assessed as cell growth at 10^-5 M after 48 hrs by SRB assay; details: SF-539, 48 h, read-out: Activity
[7] = system: Malme-3M; assay: Anticancer activity against human MALME-3M cells assessed as cell growth at 10^-5 M after 48 hrs by SRB assay; details: read-out: Activity; summary of the method: as §2
[8] = system: KM12; assay: Anticancer activity against human KM12 cells assessed as cell growth at 10^-5 M after 48 hrs by SRB assay; details: KM12, 48 h, read-out: Activity; summary of the method: as §2
[9] = system: RPMI-8226; assay: Anticancer activity against human RPMI8226 cells assessed as cell growth at 10^-5 M after 48 hrs by SRB assay; details: RPMI-8226, 48 h, read-out: Activity
[10] = system: ACHN; assay: Anticancer activity against human ACHN cells assessed as cell growth at 10^-5 M after 48 hrs by SRB assay; details: read-out: Activity; summary of the method: as §2
[11] = system: OVCAR-3; assay: Anticancer activity against human OVCAR3 cells assessed as cell growth at 10^-5 M after 48 hrs by SRB assay; details: OVCAR-3, 48 h, read-out: Activity
[12] = system: MOLT-4; assay: Anticancer activity against human MOLT4 cells assessed as cell growth at 10^-5 M after 48 hrs by SRB assay; details: MOLT-4, 48 h, read-out: Activity
[13] = system: RXF 393; assay: Anticancer activity against human RXF393 cells assessed as cell growth at 10^-5 M after 48 hrs by SRB assay; details: RXF 393, 48 h, read-out: Activity
[14] = system: SK-MEL-28; assay: Anticancer activity against human SK-MEL-28 cells assessed as cell growth at 10^-5 M after 48 hrs by SRB assay; details: SK-MEL-28, 48 h, read-out: Activity
[15] = system: COLO 205; assay: Anticancer activity against human COLO205 cells assessed as cell growth at 10^-5 M after 48 hrs by SRB assay; details: COLO 205, 48 h, read-out: Activity; summary of the method: as §2
[16] = system: NCI-H23; assay: Anticancer activity against human NCI-H23 cells assessed as cell growth at 10^-5 M after 48 hrs by SRB assay; details: NCI-H23, 48 h, read-out: Activity
[17] = system: NCI-H460; assay: Anticancer activity against human NCI-H460 cells assessed as cell growth at 10^-5 M after 48 hrs by SRB assay; details: NCI-H460, 48 h, read-out: Activity
[18] = system: BT-549; assay: Anticancer activity against human BT549 cells assessed as cell growth at 10^-5 M after 48 hrs by SRB assay; details: BT-549, 48 h, read-out: Activity; summary of the method: as §2
[19] = system: MDA-MB-468; assay: Anticancer activity against human MDA-MB-468 cells assessed as cell growth at 10^-5 M after 48 hrs by SRB assay; details: MDA-MB-468, 48 h, read-out: Activity
[20] = system: DU-145; assay: Anticancer activity against human DU145 cells assessed as cell growth at 10^-5 M after 48 hrs by SRB assay; details: DU-145, 48 h, read-out: Activity; summary of the method: as §2
[21] = system: SF-268; assay: Anticancer activity against human SF268 cells assessed as cell growth at 10^-5 M after 48 hrs by SRB assay; details: SF-268, 48 h, read-out: Activity
[22] = system: NCI/ADR-RES; assay: Anticancer activity against human NCI/ADR-RES cells assessed as cell growth at 10^-5 M after 48 hrs by SRB assay; details: read-out: Activity
[23] = system: A498; assay: Anticancer activity against human A498 cells assessed as cell growth at 10^-5 M after 48 hrs by SRB assay; details: A498, 48 h, read-out: Activity; summary of the method: as §2
[24] = system: SN12C; assay: Anticancer activity against human SN12C cells assessed as cell growth at 10^-5 M after 48 hrs by SRB assay; details: read-out: Activity
[25] = system: M14; assay: Anticancer activity against human M14 cells assessed as cell growth at 10^-5 M after 48 hrs by SRB assay; details: M14, 48 h, read-out: Activity; summary of the method: as §2
[26] = system: UACC-62; assay: Anticancer activity against human UACC62 cells assessed as cell growth at 10^-5 M after 48 hrs by SRB assay; details: UACC-62, 48 h, read-out: Activity; summary of the method: as §1
[27] = system: MDA-MB-231; assay: Anticancer activity against human MDA-MB-231 cells assessed as cell growth at 10^-5 M after 48 hrs by SRB assay; details: MDA-MB-231, 48 h, read-out: Activity; summary of the method: as §2
[28] = system: SK-OV-3; assay: Anticancer activity against human SKOV3 cells assessed as cell growth at 10^-5 M after 48 hrs by SRB assay; details: SK-OV-3, 48 h, read-out: Activity
[29] = system: HT-29; assay: Anticancer activity against human HT-29 cells assessed as cell growth at 10^-5 M after 48 hrs by SRB assay; details: HT-29, 48 h, read-out: Activity; summary of the method: as §2
[30] = system: OVCAR-8; assay: Anticancer activity against human OVCAR8 cells assessed as cell growth at 10^-5 M after 48 hrs by SRB assay; details: OVCAR-8, 48 h, read-out: Activity
[31] = system: U-251; assay: Anticancer activity against human U251 cells assessed as cell growth at 10^-5 M after 48 hrs by SRB assay; details: U-251, 48 h, read-out: Activity; summary of the method: as §1
[32] = system: NCI-H322M; assay: Anticancer activity against human NCI-H322M cells assessed as cell growth at 10^-5 M after 48 hrs by SRB assay; details: read-out: Activity

Structure (SMILES)	growth at 10 µM [1] [%]	growth at 10 µM [2] [%]	growth at 10 µM [3] [%]	growth at 10 µM [4] [%]	growth at 10 µM [5] [%]	growth at 10 µM [6] [%]	growth at 10 µM [7] [%]	growth at 10 µM [8] [%]	growth at 10 µM [9] [%]	growth at 10 µM [10] [%]	growth at 10 µM [11] [%]	growth at 10 µM [12] [%]	growth at 10 µM [13] [%]	growth at 10 µM [14] [%]	growth at 10 µM [15] [%]	growth at 10 µM [16] [%]	growth at 10 µM [17] [%]	growth at 10 µM [18] [%]	growth at 10 µM [19] [%]	growth at 10 µM [20] [%]	also measured
COc1cccc(-c2nc3sccn3c2-c2ccnc(NCCNC(=O)c3ccc(N4CCOCC4)c(C(F)(F)F)c3)n2)c1	82.5	105	96.9	67	90.9	79	78.4	76.2	39	70.6	93.8	50.8	78.5	89.5	69	102	77.7	74.8	90.5	111	growth at 10 µM [21]: 89.7%; growth at 10 µM [22]: 69.6%; growth at 10 µM [23]: 64.6%; growth at 10 µM [24]: 91.7%; growth at 10 µM [25]: 62.1%; growth at 10 µM [26]: 41.3%; growth at 10 µM [27]: 94.2%; growth at 10 µM [28]: 82.8%; growth at 10 µM [29]: 50%; growth at 10 µM [30]: 62.4%; growth at 10 µM [31]: 87.2%; growth at 10 µM [32]: 101%
O=C(NCCNc1nccc(-c2c(-c3cccc(O)c3)nc3sccn23)n1)Nc1cccc(C(F)(F)F)c1	66.2	89.5	117	63.8	55.6	98.5	23.6	14.1	-4.81	85.1	76.7	59.8	26.2	48.8	53.2	96.2	80.1	41.1	-40.6	89	growth at 10 µM [21]: 26.2%; growth at 10 µM [22]: 108%; growth at 10 µM [23]: 111%; growth at 10 µM [24]: 70.7%; growth at 10 µM [25]: -21.7%; growth at 10 µM [26]: 29.4%; growth at 10 µM [27]: 37.7%; growth at 10 µM [28]: 85%; growth at 10 µM [29]: 38.9%; growth at 10 µM [30]: 41.1%; growth at 10 µM [31]: 81.6%; growth at 10 µM [32]: 76.8%
COc1cccc(-c2nc3sccn3c2-c2ccnc(NCCNC(=O)Nc3ccccc3)n2)c1	90.8	103	126	82.5	96.2	43.8	112	92	55.5	95.5	109	74.9	107	108	100	111	115	96	101	102	growth at 10 µM [21]: 103%; growth at 10 µM [22]: 96.1%; growth at 10 µM [23]: 103%; growth at 10 µM [24]: 65.6%; growth at 10 µM [25]: 99.1%; growth at 10 µM [26]: 86%; growth at 10 µM [27]: 103%; growth at 10 µM [28]: 99%; growth at 10 µM [29]: 87.5%; growth at 10 µM [30]: 74.7%; growth at 10 µM [31]: 108%; growth at 10 µM [32]: 108%
O=C(NCCNc1nccc(-c2c(-c3cccc(O)c3)nc3sccn23)n1)c1ccccc1	54.4	91.1	90.6	58.6	38.1	73.2	9.31	75.9	76.8	60.5	92.3	67.1	62.6	37.8	48.5	82.6	42.4	61.4	54.7	90.5	growth at 10 µM [21]: 80.7%; growth at 10 µM [22]: 99.7%; growth at 10 µM [23]: 48%; growth at 10 µM [24]: 66.4%; growth at 10 µM [25]: 15.3%; growth at 10 µM [26]: 0.9%; growth at 10 µM [27]: 80%; growth at 10 µM [28]: 65.1%; growth at 10 µM [29]: 65.4%; growth at 10 µM [30]: 66.6%; growth at 10 µM [31]: 61.9%; growth at 10 µM [32]: 101%
COc1cccc(-c2nc3sccn3c2-c2ccnc(NCCNC(=O)c3ccccc3)n2)c1	92.6	110	99.1	61.9	81.7	97.7	26.7	87.8	41.6	65.8	89.2	53.4	86.3	64.2	51.8	87.3	84.9	85.1	79.4	100	growth at 10 µM [21]: 92.7%; growth at 10 µM [22]: 70.5%; growth at 10 µM [23]: 66.3%; growth at 10 µM [24]: 84.3%; growth at 10 µM [25]: 40.1%; growth at 10 µM [26]: 24.6%; growth at 10 µM [27]: 83.5%; growth at 10 µM [28]: 88.5%; growth at 10 µM [29]: 53.5%; growth at 10 µM [30]: 62.5%; growth at 10 µM [31]: 102%; growth at 10 µM [32]: 110%
O=C(NCCNc1nccc(-c2c(-c3cccc(O)c3)nc3sccn23)n1)c1cc(C(F)(F)F)cc(C(F)(F)F)c1	87.7	123	104	88.5	96.3	113	27	103	91	88.3	108	87.7	107	61.8	59.8	119	107	108	101	114	growth at 10 µM [21]: 105%; growth at 10 µM [22]: 108%; growth at 10 µM [23]: 112%; growth at 10 µM [24]: 102%; growth at 10 µM [25]: 38.2%; growth at 10 µM [26]: 27.5%; growth at 10 µM [27]: 101%; growth at 10 µM [28]: 96.3%; growth at 10 µM [29]: 63.1%; growth at 10 µM [30]: 102%; growth at 10 µM [31]: 105%; growth at 10 µM [32]: 122%
